Reference: ChEMBL document CHEMBL4038304, “Chiral Indolylarylsulfone Non-Nucleoside Reverse Transcriptase Inhibitors as New Potent and Broad Spectrum Anti-HIV-1 Agents” (J Med Chem, 2017)

System: Human immunodeficiency virus 1
Test: Antiviral activity against HIV1 NL4-3 infected in human […] cells assessed as protection against virus-induced cytopathic effect measured on day 5 post infection by MTT assay
Assay type: functional, cell-based
Settings: Human immunodeficiency virus 1, NL4-3, 120 h
Summary of the method: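 Values are means of two to three independent experiments, each run in triplicate. The lowest detectable concentration is reported where activity fell below the assay limit.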

SMILES	EC50 [nM]
Cc1cc(C)cc(S(=O)(=O)c2c(C(=O)N[C@@H](C)c3ccccc3F)[nH]c3ccc(Cl)cc23)c1	0.7
Cc1cc(C)cc(S(=O)(=O)c2c(C(=O)N[C@H](C)c3ccccc3F)[nH]c3ccc(Cl)cc23)c1	0.7
Cc1cc(C)cc(S(=O)(=O)c2c(C(=O)N[C@@H](C)C(=O)N[C@@H](C)c3ccncc3)[nH]c3ccc(Cl)cc23)c1	0.6
Cc1cc(C)cc(S(=O)(=O)c2c(C(=O)N[C@@H](C)C(=O)NCc3ccco3)[nH]c3ccc(Cl)cc23)c1	0.6
Cc1cc(C)cc(S(=O)(=O)c2c(C(=O)N[C@H](C)C(=O)NCc3ccco3)[nH]c3ccc(Cl)cc23)c1	0.6
Cc1cc(C)cc(S(=O)(=O)c2c(C(=O)N[C@@H](C)C(=O)N[C@H](C)c3ccncc3)[nH]c3ccc(Cl)cc23)c1	0.6
Cc1cc(C)cc(S(=O)(=O)c2c(C(=O)N[C@H](C)C(=O)N[C@H](C)c3ccncc3)[nH]c3ccc(Cl)cc23)c1	3.8

System: Human immunodeficiency virus 1
Test: Antiviral activity against HIV1 harboring reverse transcriptase K103N mutant infected in human […] cells assessed as protection against virus-induced cytopathic effect measured on day 5 post infection by MTT assay
Assay type: functional, cell-based
Settings: Human immunodeficiency virus 1, 120 h

SMILES	EC50 [nM]
Cc1cc(C)cc(S(=O)(=O)c2c(C(=O)N[C@@H](C)c3ccccc3F)[nH]c3ccc(Cl)cc23)c1	103
Cc1cc(C)cc(S(=O)(=O)c2c(C(=O)N[C@H](C)c3ccccc3F)[nH]c3ccc(Cl)cc23)c1	0.7
Cc1cc(C)cc(S(=O)(=O)c2c(C(=O)N[C@@H](C)C(=O)N[C@@H](C)c3ccncc3)[nH]c3ccc(Cl)cc23)c1	1.3
Cc1cc(C)cc(S(=O)(=O)c2c(C(=O)N[C@@H](C)C(=O)NCc3ccco3)[nH]c3ccc(Cl)cc23)c1	0.6
Cc1cc(C)cc(S(=O)(=O)c2c(C(=O)N[C@H](C)C(=O)NCc3ccco3)[nH]c3ccc(Cl)cc23)c1	311
Cc1cc(C)cc(S(=O)(=O)c2c(C(=O)N[C@@H](C)C(=O)N[C@H](C)c3ccncc3)[nH]c3ccc(Cl)cc23)c1	0.6
Cc1cc(C)cc(S(=O)(=O)c2c(C(=O)N[C@H](C)C(=O)N[C@H](C)c3ccncc3)[nH]c3ccc(Cl)cc23)c1	1210

System: Human immunodeficiency virus 1
Test: Antiviral activity against HIV1 harboring reverse transcriptase Y181C mutant infected in human […] cells assessed as protection against virus-induced cytopathic effect measured on day 5 post infection by MTT assay
Assay type: functional, cell-based
Settings: Human immunodeficiency virus 1, 120 h

SMILES	EC50 [nM]
Cc1cc(C)cc(S(=O)(=O)c2c(C(=O)N[C@@H](C)c3ccccc3F)[nH]c3ccc(Cl)cc23)c1	680
Cc1cc(C)cc(S(=O)(=O)c2c(C(=O)N[C@H](C)c3ccccc3F)[nH]c3ccc(Cl)cc23)c1	0.7
Cc1cc(C)cc(S(=O)(=O)c2c(C(=O)N[C@@H](C)C(=O)N[C@@H](C)c3ccncc3)[nH]c3ccc(Cl)cc23)c1	0.6
Cc1cc(C)cc(S(=O)(=O)c2c(C(=O)N[C@@H](C)C(=O)NCc3ccco3)[nH]c3ccc(Cl)cc23)c1	3.5
Cc1cc(C)cc(S(=O)(=O)c2c(C(=O)N[C@H](C)C(=O)NCc3ccco3)[nH]c3ccc(Cl)cc23)c1	933
Cc1cc(C)cc(S(=O)(=O)c2c(C(=O)N[C@@H](C)C(=O)N[C@H](C)c3ccncc3)[nH]c3ccc(Cl)cc23)c1	0.6
Cc1cc(C)cc(S(=O)(=O)c2c(C(=O)N[C@H](C)C(=O)N[C@H](C)c3ccncc3)[nH]c3ccc(Cl)cc23)c1	1170

System: Human immunodeficiency virus 1
Test: Antiviral activity against HIV1 harboring reverse transcriptase Y188L mutant infected in human […] cells assessed as protection against virus-induced cytopathic effect measured on day 5 post infection by MTT assay
Assay type: functional, cell-based
Settings: Human immunodeficiency virus 1, 120 h

SMILES	EC50 [nM]
Cc1cc(C)cc(S(=O)(=O)c2c(C(=O)N[C@@H](C)c3ccccc3F)[nH]c3ccc(Cl)cc23)c1	> 51600
Cc1cc(C)cc(S(=O)(=O)c2c(C(=O)N[C@H](C)c3ccccc3F)[nH]c3ccc(Cl)cc23)c1	165
Cc1cc(C)cc(S(=O)(=O)c2c(C(=O)N[C@@H](C)C(=O)N[C@@H](C)c3ccncc3)[nH]c3ccc(Cl)cc23)c1	612
Cc1cc(C)cc(S(=O)(=O)c2c(C(=O)N[C@@H](C)C(=O)NCc3ccco3)[nH]c3ccc(Cl)cc23)c1	700
Cc1cc(C)cc(S(=O)(=O)c2c(C(=O)N[C@H](C)C(=O)NCc3ccco3)[nH]c3ccc(Cl)cc23)c1	> 30200
Cc1cc(C)cc(S(=O)(=O)c2c(C(=O)N[C@@H](C)C(=O)N[C@H](C)c3ccncc3)[nH]c3ccc(Cl)cc23)c1	742
Cc1cc(C)cc(S(=O)(=O)c2c(C(=O)N[C@H](C)C(=O)N[C@H](C)c3ccncc3)[nH]c3ccc(Cl)cc23)c1	> 27000

System: Human immunodeficiency virus 1
Test: Antiviral activity against HIV1 harboring reverse transcriptase K103N /[…] double mutant infected in human […] cells assessed as protection against virus-induced cytopathic effect measured on day 5 post infection by MTT assay
Assay type: functional, cell-based
Settings: Human immunodeficiency virus 1, 120 h

SMILES	EC50 [nM]
Cc1cc(C)cc(S(=O)(=O)c2c(C(=O)N[C@@H](C)c3ccccc3F)[nH]c3ccc(Cl)cc23)c1	> 51600
Cc1cc(C)cc(S(=O)(=O)c2c(C(=O)N[C@H](C)c3ccccc3F)[nH]c3ccc(Cl)cc23)c1	2490
Cc1cc(C)cc(S(=O)(=O)c2c(C(=O)N[C@@H](C)C(=O)N[C@@H](C)c3ccncc3)[nH]c3ccc(Cl)cc23)c1	1280
Cc1cc(C)cc(S(=O)(=O)c2c(C(=O)N[C@@H](C)C(=O)NCc3ccco3)[nH]c3ccc(Cl)cc23)c1	1890
Cc1cc(C)cc(S(=O)(=O)c2c(C(=O)N[C@H](C)C(=O)NCc3ccco3)[nH]c3ccc(Cl)cc23)c1	> 30200
Cc1cc(C)cc(S(=O)(=O)c2c(C(=O)N[C@@H](C)C(=O)N[C@H](C)c3ccncc3)[nH]c3ccc(Cl)cc23)c1	1260
Cc1cc(C)cc(S(=O)(=O)c2c(C(=O)N[C@H](C)C(=O)N[C@H](C)c3ccncc3)[nH]c3ccc(Cl)cc23)c1	> 27000

Target: Human immunodeficiency virus type 1 reverse transcriptase (Human immunodeficiency virus 1, UniProt Q72547)
Test: Inhibition of HIV1 NL4-3 reverse transcriptase His-tagged p66/p51 associated RNA dependent DNA polymerase activity expressed in Escherichia coli assessed as reduction in [3H]dTTP incorporation using poly(rA)/oligo(dT) as template/primer by scintillation counting analysis
Settings: not given

SMILES	IC50 [nM]
Cc1cc(C)cc(S(=O)(=O)c2c(C(=O)N[C@@H](C)c3ccccc3F)[nH]c3ccc(Cl)cc23)c1	175
Cc1cc(C)cc(S(=O)(=O)c2c(C(=O)N[C@H](C)c3ccccc3F)[nH]c3ccc(Cl)cc23)c1	87
Cc1cc(C)cc(S(=O)(=O)c2c(C(=O)N[C@@H](C)C(=O)N[C@@H](C)c3ccncc3)[nH]c3ccc(Cl)cc23)c1	430
Cc1cc(C)cc(S(=O)(=O)c2c(C(=O)N[C@@H](C)C(=O)NCc3ccco3)[nH]c3ccc(Cl)cc23)c1	113
Cc1cc(C)cc(S(=O)(=O)c2c(C(=O)N[C@H](C)C(=O)NCc3ccco3)[nH]c3ccc(Cl)cc23)c1	145
Cc1cc(C)cc(S(=O)(=O)c2c(C(=O)N[C@@H](C)C(=O)N[C@H](C)c3ccncc3)[nH]c3ccc(Cl)cc23)c1	610
Cc1cc(C)cc(S(=O)(=O)c2c(C(=O)N[C@H](C)C(=O)N[C@H](C)c3ccncc3)[nH]c3ccc(Cl)cc23)c1	410

Target: Human immunodeficiency virus type 1 reverse transcriptase (Human immunodeficiency virus 1, UniProt Q72547, K103N)
Test: Inhibition of HIV1 reverse transcriptase p66 K103N mutant associated RNA dependent DNA polymerase activity expressed in Escherichia coli assessed as reduction in [3H]dTTP incorporation using poly(rA)/oligo(dT) as template/primer by scintillation counting analysis
Settings: not given

SMILES	IC50 [nM]
Cc1cc(C)cc(S(=O)(=O)c2c(C(=O)N[C@H](C)c3ccccc3F)[nH]c3ccc(Cl)cc23)c1	228
Cc1cc(C)cc(S(=O)(=O)c2c(C(=O)N[C@@H](C)C(=O)N[C@@H](C)c3ccncc3)[nH]c3ccc(Cl)cc23)c1	2590
Cc1cc(C)cc(S(=O)(=O)c2c(C(=O)N[C@@H](C)C(=O)NCc3ccco3)[nH]c3ccc(Cl)cc23)c1	1120
Cc1cc(C)cc(S(=O)(=O)c2c(C(=O)N[C@H](C)C(=O)NCc3ccco3)[nH]c3ccc(Cl)cc23)c1	70
Cc1cc(C)cc(S(=O)(=O)c2c(C(=O)N[C@@H](C)C(=O)N[C@H](C)c3ccncc3)[nH]c3ccc(Cl)cc23)c1	300
Cc1cc(C)cc(S(=O)(=O)c2c(C(=O)N[C@H](C)C(=O)N[C@H](C)c3ccncc3)[nH]c3ccc(Cl)cc23)c1	23700

Target: Human immunodeficiency virus type 1 reverse transcriptase (Human immunodeficiency virus 1, UniProt Q72547, Y181I)
Test: Inhibition of HIV1 reverse transcriptase p66 Y181I mutant associated RNA dependent DNA polymerase activity expressed in Escherichia coli assessed as reduction in [3H]dTTP incorporation using poly(rA)/oligo(dT) as template/primer by scintillation counting analysis
Settings: not given

SMILES	IC50 [nM]
Cc1cc(C)cc(S(=O)(=O)c2c(C(=O)N[C@@H](C)c3ccccc3F)[nH]c3ccc(Cl)cc23)c1	17200
Cc1cc(C)cc(S(=O)(=O)c2c(C(=O)N[C@H](C)c3ccccc3F)[nH]c3ccc(Cl)cc23)c1	456
Cc1cc(C)cc(S(=O)(=O)c2c(C(=O)N[C@@H](C)C(=O)N[C@@H](C)c3ccncc3)[nH]c3ccc(Cl)cc23)c1	440
Cc1cc(C)cc(S(=O)(=O)c2c(C(=O)N[C@@H](C)C(=O)NCc3ccco3)[nH]c3ccc(Cl)cc23)c1	14200
Cc1cc(C)cc(S(=O)(=O)c2c(C(=O)N[C@H](C)C(=O)NCc3ccco3)[nH]c3ccc(Cl)cc23)c1	276
Cc1cc(C)cc(S(=O)(=O)c2c(C(=O)N[C@@H](C)C(=O)N[C@H](C)c3ccncc3)[nH]c3ccc(Cl)cc23)c1	1700
Cc1cc(C)cc(S(=O)(=O)c2c(C(=O)N[C@H](C)C(=O)N[C@H](C)c3ccncc3)[nH]c3ccc(Cl)cc23)c1	5790

System: not listed separately
Test: Inhibition of HIV1 reverse transcriptase p66 K103N/[…] double mutant associated RNA dependent DNA polymerase activity expressed in Escherichia coli assessed as reduction in [3H]dTTP incorporation using poly(rA)/oligo(dT) as template/primer by scintillation counting analysis
Set-up: species or system Human immunodeficiency virus 1
Settings: not given

SMILES	IC50 [nM]
Cc1cc(C)cc(S(=O)(=O)c2c(C(=O)N[C@@H](C)c3ccccc3F)[nH]c3ccc(Cl)cc23)c1	> 10000
Cc1cc(C)cc(S(=O)(=O)c2c(C(=O)N[C@H](C)c3ccccc3F)[nH]c3ccc(Cl)cc23)c1	222
Cc1cc(C)cc(S(=O)(=O)c2c(C(=O)N[C@@H](C)C(=O)N[C@@H](C)c3ccncc3)[nH]c3ccc(Cl)cc23)c1	860
Cc1cc(C)cc(S(=O)(=O)c2c(C(=O)N[C@@H](C)C(=O)NCc3ccco3)[nH]c3ccc(Cl)cc23)c1	9640
Cc1cc(C)cc(S(=O)(=O)c2c(C(=O)N[C@H](C)C(=O)NCc3ccco3)[nH]c3ccc(Cl)cc23)c1	233
Cc1cc(C)cc(S(=O)(=O)c2c(C(=O)N[C@@H](C)C(=O)N[C@H](C)c3ccncc3)[nH]c3ccc(Cl)cc23)c1	490
Cc1cc(C)cc(S(=O)(=O)c2c(C(=O)N[C@H](C)C(=O)N[C@H](C)c3ccncc3)[nH]c3ccc(Cl)cc23)c1	13800

Target: Human immunodeficiency virus type 1 reverse transcriptase (Human immunodeficiency virus 1, UniProt Q72547, Y181C)
Test: Inhibition of HIV1 reverse transcriptase p66 Y181C mutant associated RNA dependent DNA polymerase activity expressed in Escherichia coli assessed as reduction in [3H]dTTP incorporation using poly(rA)/oligo(dT) as template/primer by scintillation counting analysis
Settings: not given

SMILES	IC50 [nM]
Cc1cc(C)cc(S(=O)(=O)c2c(C(=O)N[C@@H](C)c3ccccc3F)[nH]c3ccc(Cl)cc23)c1	17200
Cc1cc(C)cc(S(=O)(=O)c2c(C(=O)N[C@H](C)c3ccccc3F)[nH]c3ccc(Cl)cc23)c1	456
